# Source: ChEMBL document CHEMBL1142416, “Pharmacological exploitation of the peroxisome proliferator-activated receptor gamma agonist ciglitazone to develop a novel class of androgen receptor-ablative agents” (J Med Chem, 2008)
# Activity calls are given as the source filed them. No cut-off for these calls is given here.
# Assays:
# LNCaP [1] = test: Inhibition of androgen receptor protein expression in human LNCaP cells after 72 hrs by Western blotting; assay type: functional, cell-based
# Method in brief: (§1)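 LNCaP cells (1×10⁶/T25 flask) were exposed in 10% FBS-supplemented medium; dose series ran 72 h. Protein extracts were resolved on 10% SDS-PAGE and transferred to nitrocellulose, then blocked in 5% milk/TBST. Blots were probed overnight at 4°C with mouse anti-AR or anti-β-actin (1:1000), then HRP goat anti-mouse (1:2500, 1 h), and detected by enhanced chemiluminescence.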
# LNCaP [2] = test: Suppression of androgen receptor protein expression in human LNCaP cells at 30 uM by Western blotting; assay type: functional, cell-based; method in brief: as §1
# LNCaP [3] = test: Antitumor activity against androgen responsive human LNCaP cells by MTT assay at 72 hrs; assay type: functional, cell-based
# Method in brief: (§2)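 LNCaP or PC-3 cells were seeded at 6000/well in 10% FBS RPMI 1640 for 24 h. They were then treated at various concentrations in 5% FBS RPMI 1640 for 48 or 72 h, with DMSO-matched controls. MTT (0.5 mg/ml) was added for 2 h at 37°C and the dye solubilized in DMSO. A570 was read in six replicates, and IC50 was taken from dose-response.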
# LNCaP [4] = test: Inhibition of androgen receptor mRNA expression in human LNCap cells after 72 hrs; assay type: functional, cell-based; settings: in the assay text read “protein expression” for “mRNA expression”
# LNCaP [5] = test: Induction of apoptosis in human LNCaP cells assessed as caspase 7 activation after 72 hrs; assay type: functional, cell-based
# Method in brief: (§3)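 LNCaP cells were treated over a dose range for 72 h. Lysates were prepared with protease/phosphatase inhibitors and run on 10% SDS-PAGE, then transferred to nitrocellulose. PARP cleavage and caspase-3 and caspase-7 processing were detected by immunoblot with chemiluminescence.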
# LNCaP [6] = test: Cell cycle arrest in human LNCaP cells assessed as accumulation at G2/M phase at 10 uM after 72 hrs; assay type: functional
# Method in brief: (§4)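 LNCaP cells were plated at 2.5 × 10⁶ cells/well and treated at the stated concentrations for 72 h. They were washed in PBS, trypsinized and fixed in ice-cold 80% ethanol overnight at 4°C. Staining used propidium iodide (50 μg/ml) with RNase A (100 units/ml) in PBS. Phase distribution was measured by flow cytometry; values are the mean of two independent determinations.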
# LNCaP [7] = test: Cell cycle arrest in human LNCaP cells assessed as accumulation at S phase at 5 uM after 72 hrs; assay type: functional; method in brief: as §4
# LNCaP [8] = test: Cell cycle arrest in human LNCaP cells assessed as accumulation at G1 phase at 2.5 uM after 72 hrs; assay type: functional; method in brief: as §4
# LNCaP [9] = test: Induction of apoptosis in human LNCaP cells assessed as PARP cleavage after 72 hrs; assay type: functional, cell-based; method in brief: as §3
# LNCaP [10] = test: Cell cycle arrest in human LNCaP cells assessed as accumulation at subG1 phase at 10 uM after 72 hrs; assay type: functional; method in brief: as §4
# LNCaP [11] = test: Cell cycle arrest in human LNCaP cells assessed as accumulation at G2/M phase at 1 uM after 72 hrs; assay type: functional; method in brief: as §4
# LNCaP [12] = test: Decrease in androgen receptor protein expression in human LNCaP cells at 5 uM after 48 hrs by immunocytochemical method; assay type: functional, cell-based
# Method in brief: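 LNCaP cells were seeded on coverslips (2.5 × 10⁵/well) for 24 h, then exposed to 5 μM for 48 h. They were fixed and permeabilized with 0.1% Triton X-100 in PBS for 1 h. Mouse anti-AR (1:100) was applied for 12 h at room temperature, then Alexa Fluor 488 goat anti-mouse IgG (1:100) for 2 h. Nuclei were counterstained with DAPI and slides imaged by microscopy.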
# LNCaP [13] = test: Cell cycle arrest in human LNCaP cells assessed as accumulation at subG1 phase at 1 uM after 72 hrs; assay type: functional; method in brief: as §4
# LNCaP [14] = test: Induction of apoptosis in human LNCaP cells assessed as caspase 3 activation after 72 hrs; assay type: functional, cell-based; method in brief: as §3
# LNCaP [15] = test: Cell cycle arrest in human LNCaP cells assessed as accumulation at G1 phase at 5 uM after 72 hrs; assay type: functional; method in brief: as §4
# LNCaP [16] = test: Cell cycle arrest in human LNCaP cells assessed as accumulation at subG1 phase at 2.5 uM after 72 hrs; assay type: functional; method in brief: as §4
# LNCaP [17] = test: Cell cycle arrest in human LNCaP cells assessed as accumulation at S phase at 7.5 uM after 72 hrs; assay type: functional; method in brief: as §4
# LNCaP [18] = test: Cell cycle arrest in human LNCaP cells assessed as accumulation at G1 phase at 1 uM after 72 hrs; assay type: functional; method in brief: as §4
# LNCaP [19] = test: Cell cycle arrest in human LNCaP cells assessed as accumulation at S phase at 1 uM after 72 hrs; assay type: functional; method in brief: as §4
# PC-3 [20] = test: Antitumor activity against androgen non-responsive human PC3 cells by MTT assay at 48 hrs; assay type: functional, cell-based; settings: PC-3, 48 h; method in brief: as §2
# LNCaP [21] = test: Cell cycle arrest in human LNCaP cells assessed as accumulation at G2/M phase at 5 uM after 72 hrs; assay type: functional; method in brief: as §4
# LNCaP [22] = test: Cell cycle arrest in human LNCaP cells assessed as accumulation at G2/M phase at 2.5 uM after 72 hrs; assay type: functional; method in brief: as §4
# LNCaP [23] = test: Antitumor activity against androgen responsive human LNCaP cells by MTT assay at 48 hrs; assay type: functional, cell-based; method in brief: as §2
# LNCaP [24] = test: Cell cycle arrest in human LNCaP cells assessed as accumulation at G2/M phase at 7.5 uM after 72 hrs; assay type: functional; method in brief: as §4
# LNCaP [25] = test: Cell cycle arrest in human LNCaP cells assessed as accumulation at S phase at 2.5 uM after 72 hrs; assay type: functional; method in brief: as §4
# LNCaP [26] = test: Cell cycle arrest in human LNCaP cells assessed as accumulation at subG1 phase at 7.5 uM after 72 hrs; assay type: functional; method in brief: as §4
# LNCaP [27] = test: Cell cycle arrest in human LNCaP cells assessed as accumulation at G1 phase at 10 uM after 72 hrs; assay type: functional; method in brief: as §4
# LNCaP [28] = test: Cell cycle arrest in human LNCaP cells assessed as accumulation at subG1 phase at 5 uM after 72 hrs; assay type: functional; method in brief: as §4
# PC-3 [29] = test: Antitumor activity against androgen non-responsive human PC3 cells by MTT assay at 72 hrs; assay type: functional, cell-based; settings: PC-3, 72 h; method in brief: as §2
# LNCaP [30] = test: Cell cycle arrest in human LNCaP cells assessed as accumulation at G1 phase at 7.5 uM after 72 hrs; assay type: functional; method in brief: as §4
# LNCaP [31] = test: Cell cycle arrest in human LNCaP cells assessed as accumulation at S phase at 10 uM after 72 hrs; assay type: functional; method in brief: as §4
# LNCaP [32] = test: Suppression of androgen receptor protein expression in human LNCaP cells at 60 uM by Western blotting; assay type: functional, cell-based; method in brief: as §1
# LNCaP [33] = test: Suppression of androgen receptor mRNA expression in human LNCaP cells at 60 uM by RT-PCR; assay type: functional, cell-based
# Method in brief: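 LNCaP cells (1×10⁶/T25 flask) were treated in 10% FBS-supplemented medium for various times. Total RNA was isolated and 6 μg reverse-transcribed. AR and β-actin (reference) were amplified by PCR with gene-specific primers, and products were resolved on 1.5% agarose gels.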
smiles,measurement,setting,value
CC1(CN2C(=O)SC(Cc3ccc(O)c(C(F)(F)F)c3)C2=O)CCCCC1 (configuration not stated),Activity,LNCaP [1],Dose-dependent effect
CC1(COc2ccc(/C=C3\SC(O)=NC3=O)cc2)CCCCC1,Activity,LNCaP [2],Active
CC1(CN2C(=O)S/C(=C\c3ccc(O)cc3)C2=O)CCCCC1,Activity,LNCaP [1],Dose-dependent effect
CC1(CN2C(=O)S/C(=C\c3ccc(O)c(C(F)(F)F)c3)C2=O)CCCCC1,IC50,LNCaP [3],3 µM
same,Activity,LNCaP [4],Active
same,Activity,LNCaP [5],Dose-dependent effect
same,Activity,LNCaP [6],0%
same,Activity,LNCaP [7],18%
same,Activity,LNCaP [8],65%
same,Activity,LNCaP [9],Dose-dependent effect
same,Activity,LNCaP [10],28%
same,Activity,LNCaP [11],14%
same,Activity,LNCaP [12],Active
same,Activity,LNCaP [13],1%
same,Activity,LNCaP [14],Dose-dependent effect
same,Activity,LNCaP [15],69%
same,Activity,LNCaP [16],2%
same,Activity,LNCaP [17],15%
same,Activity,LNCaP [18],66%
same,Activity,LNCaP [19],19%
same,IC50,PC-3 [20],15 µM
same,Activity,LNCaP [21],3%
same,Activity,LNCaP [22],14%
same,IC50,LNCaP [23],8 µM
same,Activity,LNCaP [24],2%
same,Activity,LNCaP [25],19%
same,IC50,LNCaP [1],2 µM
same,Activity,LNCaP [26],20%
same,Activity,LNCaP [27],51%
same,Activity,LNCaP [28],10%
same,IC50,PC-3 [29],12 µM
same,Activity,LNCaP [30],63%
same,Activity,LNCaP [31],21%
CC1(COc2cccc(/C=C3\SC(=O)NC3=O)c2)CCCCC1,Activity,LNCaP [1],Dose-dependent effect
CC1(COc2ccc(CC3SC(=O)NC3=O)cc2)CCCCC1 (configuration not stated),Activity,LNCaP [32],Active
same,Activity,LNCaP [33],Active
CCOc1cc(/C=C2\SC(=O)NC2=O)ccc1OCC1(C)CCCCC1,Activity,LNCaP [1],Dose-dependent effect
CC1(CN2C(=O)S/C(=C\c3cc(Br)c(O)c(Br)c3)C2=O)CCCCC1,Activity,LNCaP [4],Active
same,Activity,LNCaP [5],Dose-dependent effect
same,Activity,LNCaP [9],Dose-dependent effect
same,Activity,LNCaP [14],Dose-dependent effect
same,IC50,LNCaP [1],4 µM
